ChEMBL document CHEMBL2424522, “Demonic axe-like conjugated alkynes in combating microbes” (2013)
≈ marks a conversion by molar mass, not a printed value.

What was measured:
Type in all cases: functional
Bacillus subtilis = assay: Antibacterial activity against Bacillus subtilis MTCC 441 by broth dilution method
How it was run: (§1)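 Broth dilution per NCCL standards; all phosphorus ylides and conjugated alkynes tested in vitro.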

Aspergillus niger [1] = assay: Antifungal activity against Aspergillus niger MTCC 344 at 50 ug/ml after 48 hrs by agar well diffusion method; settings: MTCC 344, 48 h, read-out: IZ
How it was run: (§2)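 Test samples and DMSO controls incubated at 27 °C for 48 h. Inhibition zone diameter measured in mm. Three to four replicates per treatment.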

Aspergillus flavus [2] = assay: Antifungal activity against Aspergillus flavus MTCC 277 at 100 ug/ml after 48 hrs by agar well diffusion method; settings: MTCC 277, 48 h, read-out: IZ; how it was run: as §2
Candida albicans [3] = assay: Antifungal activity against Candida albicans MTCC 227 at 50 ug/ml after 48 hrs by agar well diffusion method; settings: MTCC 227, 48 h, read-out: IZ; how it was run: as §2
Klebsiella pneumoniae = assay: Antibacterial activity against Klebsiella pneumoniae MTCC 618 by broth dilution method; how it was run: as §1
Aspergillus niger [4] = assay: Antifungal activity against Aspergillus niger MTCC 344 at 100 ug/ml after 48 hrs by agar well diffusion method; settings: MTCC 344, 48 h, read-out: IZ; how it was run: as §2
Candida albicans [5] = assay: Antifungal activity against Candida albicans MTCC 227 at 100 ug/ml after 48 hrs by agar well diffusion method; settings: MTCC 227, 48 h, read-out: IZ; how it was run: as §2
Escherichia coli = assay: Antibacterial activity against Escherichia coli MTCC 443 by broth dilution method; how it was run: as §1
Pseudomonas aeruginosa = assay: Antibacterial activity against Pseudomonas aeruginosa MTCC 741 by broth dilution method; how it was run: as §1
Diutina rugosa [6] = assay: Antifungal activity against Candida rugosa NCIM 3462 at 50 ug/ml after 48 hrs by agar well diffusion method; settings: NCIM 3462, 48 h, read-out: IZ; how it was run: as §2
Diutina rugosa [7] = assay: Antifungal activity against Candida rugosa NCIM 3462 at 100 ug/ml after 48 hrs by agar well diffusion method; settings: NCIM 3462, 48 h, read-out: IZ; how it was run: as §2
Staphylococcus aureus = assay: Antibacterial activity against Staphylococcus aureus MTCC 96 by broth dilution method; how it was run: as §1
Saccharomyces cerevisiae [8] = assay: Antifungal activity against Saccharomyces cerevisiae MTCC 36 at 50 ug/ml after 48 hrs by agar well diffusion method; settings: MTCC 36, 48 h, read-out: IZ; how it was run: as §2
Aspergillus flavus [9] = assay: Antifungal activity against Aspergillus flavus MTCC 277 at 50 ug/ml after 48 hrs by agar well diffusion method; settings: MTCC 277, 48 h, read-out: IZ; how it was run: as §2
Saccharomyces cerevisiae [10] = assay: Antifungal activity against Saccharomyces cerevisiae MTCC 36 at 100 ug/ml after 48 hrs by agar well diffusion method; settings: MTCC 36, 48 h, read-out: IZ; how it was run: as §2
[11] = test system: Staphylococcus epidermidis; assay: Antibacterial activity against Staphylococcus epidermidis MTCC 435 by broth dilution method; how it was run: as §1

SMILES | MIC (Bacillus subtilis) | MIC (Klebsiella pneumoniae) | MIC (Escherichia coli) | MIC (Pseudomonas aeruginosa) | MIC (Staphylococcus aureus) | MIC [11] | zone of inhibition at 50 µg/mL (Aspergillus niger [1]) | zone of inhibition at 100 µg/mL (Aspergillus flavus [2]) | zone of inhibition at 50 µg/mL (Candida albicans [3]) | zone of inhibition at 100 µg/mL (Aspergillus niger [4]) | zone of inhibition at 100 µg/mL (Candida albicans [5]) | zone of inhibition at 50 µg/mL (Diutina rugosa [6]) | zone of inhibition at 100 µg/mL (Diutina rugosa [7]) | zone of inhibition at 50 µg/mL (Saccharomyces cerevisiae [8]) | zone of inhibition at 50 µg/mL (Aspergillus flavus [9]) | zone of inhibition at 100 µg/mL (Saccharomyces cerevisiae [10])
CC(C)OC(=O)C#Cc1ccc(Cl)nc1 | 50 µg/mL (≈ 224 µM) | 12.5 µg/mL (≈ 55.9 µM) | 100 µg/mL (≈ 447 µM) | 1.56 µg/mL (≈ 6.97 µM) | 1.56 µg/mL (≈ 6.97 µM) | 1.56 µg/mL (≈ 6.97 µM) | 17 mm | 19 mm | 13 mm | 23 mm | 19 mm | 0 mm | 11 mm | 11 mm | 12 mm | 17 mm
Cc1ccccc1C#CC#N | > 150 µg/mL | > 150 µg/mL | > 150 µg/mL | > 150 µg/mL | > 150 µg/mL | > 150 µg/mL | 0 mm | 0 mm | 0 mm | 0 mm | 0 mm | 0 mm | 0 mm | 0 mm | 0 mm | 0 mm
N#CC#Cc1cc(F)c(Cl)nc1Cl | 6.25 µg/mL (≈ 29.1 µM) | 12.5 µg/mL (≈ 58.1 µM) | 100 µg/mL (≈ 465 µM) | 100 µg/mL (≈ 465 µM) | 12.5 µg/mL (≈ 58.1 µM) | 25 µg/mL (≈ 116 µM) | 20 mm | 25 mm | 11 mm | 24 mm | 16 mm | 0 mm | 11 mm | 0 mm | 20 mm | 10 mm

Now from value to molecule, other results behind:

MIC (Bacillus subtilis) | MIC (Klebsiella pneumoniae) | MIC (Escherichia coli) | MIC (Pseudomonas aeruginosa) | MIC (Staphylococcus aureus) | MIC [11] | SMILES | zone of inhibition at 50 µg/mL (Aspergillus niger [1]) | zone of inhibition at 100 µg/mL (Aspergillus flavus [2]) | zone of inhibition at 50 µg/mL (Candida albicans [3]) | zone of inhibition at 100 µg/mL (Aspergillus niger [4]) | zone of inhibition at 100 µg/mL (Candida albicans [5]) | zone of inhibition at 50 µg/mL (Diutina rugosa [6]) | zone of inhibition at 100 µg/mL (Diutina rugosa [7]) | zone of inhibition at 50 µg/mL (Saccharomyces cerevisiae [8]) | zone of inhibition at 50 µg/mL (Aspergillus flavus [9]) | zone of inhibition at 100 µg/mL (Saccharomyces cerevisiae [10])
6.25 µg/mL (≈ 29.8 µM) | 6.25 µg/mL (≈ 29.8 µM) | 100 µg/mL (≈ 477 µM) | 0.78 µg/mL (≈ 3.72 µM) | 1.56 µg/mL (≈ 7.44 µM) | 50 µg/mL (≈ 239 µM) | CCOC(=O)C#Cc1ccc(Cl)nc1 | 25 mm | 25 mm | 15 mm | 29 mm | 20 mm | 10 mm | 15 mm | 25 mm | 20 mm | 29 mm
> 150 µg/mL | > 150 µg/mL | > 150 µg/mL | > 150 µg/mL | > 150 µg/mL | > 150 µg/mL | CCOC(=O)C#Cc1ccccc1C | 0 mm | 0 mm | 0 mm | 0 mm | 0 mm | 0 mm | 0 mm | 0 mm | 0 mm | 0 mm
> 150 µg/mL | > 150 µg/mL | > 150 µg/mL | > 150 µg/mL | > 150 µg/mL | > 150 µg/mL | CCOC(=O)C#CC(C)(C)C | 0 mm | 0 mm | 0 mm | 0 mm | 0 mm | 0 mm | 0 mm | 0 mm | 0 mm | 0 mm
